From ChEMBL document CHEMBL1255245, “Relative replication capacity and selective advantage profiles of protease inhibitor-resistant hepatitis C virus (HCV) NS3 protease mutants in the HCV genotype 1b replicon system” (Antimicrob Agents Chemother, 2008)

Experiments:
[1] = system: Hepatitis C virus; experiment: Selectivity ratio of EC50 for Hepatitis C virus genotype 1b N expressing NS3 R155K mutant infected in human HuH7 cells to EC50 for Hepatitis C virus genotype 1b N expressing wild type NS3 infected in human HuH7 cells; type: functional, Hepacivirus hominis, genotype 1b strain N, Huh-7
Summary of the method: (§1)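 Change in resistance: mutant replicon EC50 divided by wild-type 1b N replicon EC50 for the same drug. Both EC50s come from 4-day transient-replication assays in electroporated Huh7 cells with a firefly luciferase read-out, fitted from triplicate-well means. Mean of at least three experiments.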

[2] = system: Hepatitis C virus; experiment: Selectivity ratio of EC50 for Hepatitis C virus genotype 1b N expressing NS3 T54A mutant infected in human HuH7 cells to EC50 for Hepatitis C virus genotype 1b N expressing wild type NS3 infected in human HuH7 cells; type: functional, Hepacivirus hominis, genotype 1b strain N, Huh-7; summary of the method: as §1
[3] = system: Hepatitis C virus; experiment: Selectivity ratio of EC50 for Hepatitis C virus genotype 1b N expressing NS3 V36M mutant infected in human HuH7 cells to EC50 for Hepatitis C virus genotype 1b N expressing wild type NS3 infected in human HuH7 cells; type: functional, Hepacivirus hominis, genotype 1b strain N, Huh-7; summary of the method: as §1
[4] = system: Hepatitis C virus; experiment: Selectivity ratio of EC50 for Hepatitis C virus genotype 1b N expressing NS3 A156T mutant infected in human HuH7 cells to EC50 for Hepatitis C virus genotype 1b N expressing wild type NS3 infected in human HuH7 cells; type: functional, Hepacivirus hominis, genotype 1b strain N, Huh-7; summary of the method: as §1
[5] = system: Hepatitis C virus; experiment: Selectivity ratio of EC50 for Hepatitis C virus genotype 1b N expressing NS3 D168A mutant infected in human HuH7 cells to EC50 for Hepatitis C virus genotype 1b N expressing wild type NS3 infected in human HuH7 cells; type: functional, Hepacivirus hominis, genotype 1b strain N, Huh-7; summary of the method: as §1
[6] = system: Hepatitis C virus; experiment: Selectivity ratio of EC50 for Hepatitis C virus genotype 1b N expressing NS3 A156S mutant infected in human HuH7 cells to EC50 for Hepatitis C virus genotype 1b N expressing wild type NS3 infected in human HuH7 cells; type: functional, Hepacivirus hominis, genotype 1b strain N, Huh-7; summary of the method: as §1
[7] = system: Hepatitis C virus; experiment: Antiviral activity against wild-type Hepatitis C virus genotype 1b N infected in human Huh7 cells; type: functional, organism-based, Hepacivirus hominis; conditions: genotype 1b strain N, Huh-7
Summary of the method: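 Transient replication: firefly-luciferase replicon RNA (genotype 1b N strain) transcribed in vitro and electroporated into Huh7 cells, plated in DMEM with 10% FBS. Luciferase read at 4 h to gauge transfection/translation. Drug dilutions added to a second plate set, incubated 4 days at 37°C, then luciferase measured. Triplicate samples per experiment; EC50 fitted from means; at least three experiments.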

[8] = system: Hepatitis C virus; experiment: Selectivity ratio of EC50 for Hepatitis C virus genotype 1b N expressing NS3 A156V mutant infected in human HuH7 cells to EC50 for Hepatitis C virus genotype 1b N expressing wild type NS3 infected in human HuH7 cells; type: functional, Hepacivirus hominis, genotype 1b strain N, Huh-7; summary of the method: as §1
[9] = system: Hepatitis C virus; experiment: Selectivity ratio of EC50 for Hepatitis C virus genotype 1b N expressing NS3 D168V mutant infected in human HuH7 cells to EC50 for Hepatitis C virus genotype 1b N expressing wild type NS3 infected in human HuH7 cells; type: functional, Hepacivirus hominis, genotype 1b strain N, Huh-7; summary of the method: as §1
[10] = system: Hepatitis C virus; experiment: Selectivity ratio of EC50 for Hepatitis C virus genotype 1b N expressing NS3 V36M/R155K double mutant infected in human HuH7 cells to EC50 for Hepatitis C virus genotype 1b N expressing wild type NS3 infected in human HuH7 cells; type: functional, Hepacivirus hominis, genotype 1b strain N, Huh-7; summary of the method: as §1
[11] = system: Hepatitis C virus; experiment: Selectivity ratio of EC50 for Hepatitis C virus genotype 1b N expressing NS3 R155Q mutant infected in human HuH7 cells to EC50 for Hepatitis C virus genotype 1b N expressing wild type NS3 infected in human HuH7 cells; type: functional, Hepacivirus hominis, genotype 1b strain N, Huh-7; summary of the method: as §1
[12] = system: Hepatitis C virus; experiment: Selectivity ratio of EC50 for Hepatitis C virus genotype 1b N expressing NS3 R155K mutant infected in human HuH7 cells to EC50 for Hepatitis C virus genotype 1b N expressing wild type NS3 infected in human HuH7 cells at >10 nM; type: functional, Hepacivirus hominis, genotype 1b strain N, Huh-7
[13] = system: Hepatitis C virus; experiment: Selectivity ratio of EC50 for Hepatitis C virus genotype 1b N expressing NS3 V170A mutant infected in human HuH7 cells to EC50 for Hepatitis C virus genotype 1b N expressing wild type NS3 infected in human HuH7 cells; type: functional, Hepacivirus hominis, genotype 1b strain N, Huh-7; summary of the method: as §1
[14] = system: Hepatitis C virus; experiment: Selectivity ratio of EC50 for Hepatitis C virus genotype 1b N expressing NS3 A156T mutant infected in human HuH7 cells to EC50 for Hepatitis C virus genotype 1b N expressing wild type NS3 infected in human HuH7 cells at 100 nM; type: functional, Hepacivirus hominis, genotype 1b strain N, Huh-7
[15] = system: Hepatitis C virus; experiment: Selectivity ratio of EC50 for Hepatitis C virus genotype 1b N expressing NS3 A156T mutant infected in human HuH7 cells to EC50 for Hepatitis C virus genotype 1b N expressing wild type NS3 infected in human HuH7 cells at 10 nM; type: functional, Hepacivirus hominis, genotype 1b strain N, Huh-7
[16] = system: Hepatitis C virus; experiment: Selectivity ratio of EC50 for Hepatitis C virus genotype 1b N expressing NS3 R155Q mutant infected in human HuH7 cells to EC50 for Hepatitis C virus genotype 1b N expressing wild type NS3 infected in human HuH7 cells at 10 nM; type: functional, Hepacivirus hominis, genotype 1b strain N, Huh-7
[17] = system: Hepatitis C virus; experiment: Selectivity ratio of EC50 for Hepatitis C virus genotype 1b N expressing NS3 D168V mutant infected in human HuH7 cells to EC50 for Hepatitis C virus genotype 1b N expressing wild type NS3 infected in human HuH7 cells at 100 nM; type: functional, Hepacivirus hominis, genotype 1b strain N, Huh-7
[18] = system: Hepatitis C virus; experiment: Selectivity ratio of EC50 for Hepatitis C virus genotype 1b N expressing NS3 V170A mutant infected in human HuH7 cells to EC50 for Hepatitis C virus genotype 1b N expressing wild type NS3 infected in human HuH7 cells at 10 nM; type: functional, Hepacivirus hominis, genotype 1b strain N, Huh-7
[19] = system: Hepatitis C virus; experiment: Selectivity ratio of EC50 for Hepatitis C virus genotype 1b N expressing NS3 R155K mutant infected in human HuH7 cells to EC50 for Hepatitis C virus genotype 1b N expressing wild type NS3 infected in human HuH7 cells at 100 nM; type: functional, Hepacivirus hominis, genotype 1b strain N, Huh-7
[20] = system: Hepatitis C virus; experiment: Selectivity ratio of EC50 for Hepatitis C virus genotype 1b N expressing NS3 R155K mutant infected in human HuH7 cells to EC50 for Hepatitis C virus genotype 1b N expressing wild type NS3 infected in human HuH7 cells at 10 nM; type: functional, Hepacivirus hominis, genotype 1b strain N, Huh-7
[21] = system: Hepatitis C virus; experiment: Selectivity ratio of EC50 for Hepatitis C virus genotype 1b N expressing NS3 R155Q mutant infected in human HuH7 cells to EC50 for Hepatitis C virus genotype 1b N expressing wild type NS3 infected in human HuH7 cells at 100 nM; type: functional, Hepacivirus hominis, genotype 1b strain N, Huh-7
[22] = system: Hepatitis C virus; experiment: Selectivity ratio of EC50 for Hepatitis C virus genotype 1b N expressing NS3 D168V mutant infected in human HuH7 cells to EC50 for Hepatitis C virus genotype 1b N expressing wild type NS3 infected in human HuH7 cells at 10 nM; type: functional, Hepacivirus hominis, genotype 1b strain N, Huh-7
[23] = system: Hepatitis C virus; experiment: Selectivity ratio of EC50 for Hepatitis C virus genotype 1b N expressing NS3 V170A mutant infected in human HuH7 cells to EC50 for Hepatitis C virus genotype 1b N expressing wild type NS3 infected in human HuH7 cells at 100 nM; type: functional, Hepacivirus hominis, genotype 1b strain N, Huh-7

SMILES	Ratio EC50 [1]	Ratio EC50 [2]	Ratio EC50 [3]	Ratio EC50 [4]	Ratio EC50 [5]	Ratio EC50 [6]	EC50 [7] [nM]	Ratio EC50 [8]	Ratio EC50 [9]	Ratio EC50 [10]	Ratio EC50 [11]	Ratio EC50 [13]	other results
CCC[C@H](NC(=O)[C@@H]1[C@H]2CCC[C@H]2CN1C(=O)[C@@H](NC(=O)[C@@H](NC(=O)c1cnccn1)C1CCCCC1)C(C)(C)C)C(=O)C(=O)NC1CC1 [TELAPREVIR]	5.4	6.7	0.7	96.3	0.1	19	320	63.1	0.2	3.3	1.3		
CC(C)(C)OC(=O)N[C@H]1CCCCC/C=C\[C@@H]2C[C@@]2(C(=O)NS(=O)(=O)C2CC2)NC(=O)[C@@H]2C[C@@H](OC(=O)N3Cc4cccc(F)c4C3)CN2C1=O [DANOPREVIR]	89.3	0.9	0.7	96	14	40	0.3	7.1	14.9	55.7	6.1	1.2	Ratio EC50 [12]: 33
COc1ccc2c(O[C@@H]3C[C@H]4C(=O)N[C@]5(C(=O)O)C[C@H]5/C=C\CCCCC[C@H](NC(=O)OC5CCCC5)C(=O)N4C3)cc(-c3csc(NC(C)C)n3)nc2c1 [CILUPREVIR]	147.5	0.6	0.8	366.6	63.3	28	1.5	445	193.6	139.9	29.6	1.5	Ratio EC50 [14]: 660; Ratio EC50 [15]: 7; Ratio EC50 [16]: 7; Ratio EC50 [17]: 660; Ratio EC50 [18]: 7; Ratio EC50 [19]: 660; Ratio EC50 [20]: 7; Ratio EC50 [21]: 660; Ratio EC50 [22]: 7; Ratio EC50 [23]: 660
